Assay results published in ChEMBL document CHEMBL5223168, “Using Imidazo[2,1-b][1,3,4]thiadiazol Skeleton to Design and Synthesize Novel MNK Inhibitors” (ACS Med Chem Lett, 2023).
Active and inactive are the calls of the source. The rule behind the calls is not given here.

Assays:
[1] = system: A549; experiment: Antitumor activity against human A549 cells xenografted in BALB/C nude mouse assessed as T/C ratio at 3 mg/kg, po QD for 14 days; assay type: functional; settings: time 14 day
Summary of the method: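 A549 xenografts in nude mice; compound given orally once daily at 75 or 150 mg/kg for 14 days, irinotecan reference at 3 mg/kg; tumor growth tracked as T/C ratio (relative tumor proliferation rate); body weight monitored.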

[2] = system: 3T3-L1; experiment: Inhibition of MNK in mouse 3T3-L1 cells assessed as inhibition of eIF4E phosphorylation at 5 uM incubated for 2 hrs by Western blot analysis; assay type: cell-based
Summary of the method: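 Mouse 3T3-L1 cells exposed to compound at 5 μM for 2 h; lysates resolved by SDS-PAGE and immunoblotted for phospho-eIF4E. Reference MNK inhibitor run in parallel at 1 μM.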

[3] = target: MAP kinase-interacting serine/threonine-protein kinase 1 (Homo sapiens, UniProt Q9BUB5); experiment: Inhibition of MNK1 (unknown origin) incubated for 60 mins using CREB as substrate in presence of ATP by LANCE Ultra kinase assay
[4] = target: MAP kinase-interacting serine/threonine-protein kinase 2 (Homo sapiens, UniProt Q9HBH9); experiment: Inhibition of MNK2 (unknown origin) incubated for 60 mins using CREB as substrate in presence of ATP by LANCE Ultra kinase assay
[5] = system: MEF; experiment: Inhibition of MNK in MNK2 knockout mouse MEF cells assessed as inhibition of eIF4E phosphorylation at 3 uM incubated for 2 hrs by Western blot analysis; assay type: cell-based
Summary of the method: (§1)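 MEFs lacking MNK1 or MNK2 (wild-type for comparison) treated 2 h at indicated concentrations; lysates immunoblotted for p-eIF4E, which reflects the remaining MNK isoform; quantified from three independent experiments, SEM.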

[6] = system: MEF; experiment: Inhibition of MNK in MNK1 knockout mouse MEF cells assessed as inhibition of eIF4E phosphorylation at 1 uM incubated for 2 hrs by Western blot analysis; assay type: cell-based; summary of the method: as §1

MAP kinase-interacting serine/threonine-protein kinase 2, sequence (Q9HBH9 whole entry): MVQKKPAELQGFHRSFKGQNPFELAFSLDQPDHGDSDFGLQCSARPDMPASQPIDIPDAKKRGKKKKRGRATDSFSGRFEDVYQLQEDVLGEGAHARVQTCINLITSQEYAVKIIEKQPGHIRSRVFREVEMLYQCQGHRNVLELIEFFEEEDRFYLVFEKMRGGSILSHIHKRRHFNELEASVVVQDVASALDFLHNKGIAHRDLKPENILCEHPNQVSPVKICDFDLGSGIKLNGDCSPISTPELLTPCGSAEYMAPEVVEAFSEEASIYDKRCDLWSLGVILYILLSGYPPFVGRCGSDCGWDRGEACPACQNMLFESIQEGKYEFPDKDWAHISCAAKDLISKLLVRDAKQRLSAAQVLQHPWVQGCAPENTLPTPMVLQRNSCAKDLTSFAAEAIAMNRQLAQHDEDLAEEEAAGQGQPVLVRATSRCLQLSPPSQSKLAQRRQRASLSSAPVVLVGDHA
MAP kinase-interacting serine/threonine-protein kinase 1, sequence (Q9BUB5 whole entry): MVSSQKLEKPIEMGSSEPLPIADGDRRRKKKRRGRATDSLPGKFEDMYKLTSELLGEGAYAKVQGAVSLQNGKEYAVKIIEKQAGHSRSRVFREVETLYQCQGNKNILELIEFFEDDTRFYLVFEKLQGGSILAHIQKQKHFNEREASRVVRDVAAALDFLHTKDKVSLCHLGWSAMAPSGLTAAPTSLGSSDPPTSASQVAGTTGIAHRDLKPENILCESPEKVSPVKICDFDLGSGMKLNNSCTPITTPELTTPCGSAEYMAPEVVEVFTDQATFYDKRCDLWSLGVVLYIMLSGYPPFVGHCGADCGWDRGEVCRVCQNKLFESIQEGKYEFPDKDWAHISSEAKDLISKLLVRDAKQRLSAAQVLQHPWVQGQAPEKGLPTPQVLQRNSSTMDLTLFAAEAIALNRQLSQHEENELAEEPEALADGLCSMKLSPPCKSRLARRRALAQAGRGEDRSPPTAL

Compound	IC50 [3]	IC50 [4]	inhibition [2]	other results
CCc1c2c(nc3ccc(OC(=O)N4CCC(N5CCCCC5)CC4)cc13)-c1cc3c(c(=O)n1C2)COC(=O)[C@]3(O)CC [IRINOTECAN]	–	–	–	T/C [1]: 0.4
CC1CCCCN1C(=O)c1ccc(-c2nn3c(-c4ccc(C#N)cc4)cnc3s2)cc1 (configuration not stated)	0.0369 µM	0.00533 µM	Active	–
N#Cc1ccc(-c2cn3nc(-c4ccc(C(=O)N5CCCC5)cc4)sc3n2)cc1	–	–	inactive	–
N#Cc1ccc(-c2cnc3ccc(-c4ccc(C(=O)N5CCOCC5)cc4)cn23)cc1	–	–	–	inhibition [5]: 50%; inhibition [6]: Active
COC(=O)c1ccc(-c2cnc3sc(-c4ccc(C(=O)N5CCN(C)CC5)cc4)nn23)cc1	0.376 µM	0.105 µM	Active	–
O=C(NCCO)c1ccc(-c2nn3cc(-c4ccccc4)nc3s2)cc1	–	–	inactive	–
CN1CCN(C(=O)c2ccc(-c3nn4c(-c5ccncc5)cnc4s3)cc2)CC1	0.21 µM	0.17 µM	Active	–
CN1CCN(C(=O)c2ccc(-c3nn4cc(-c5ccc(C#N)cc5)nc4s3)cc2)CC1	–	–	inactive	–
N#Cc1ccc(-c2cnc3sc(-c4ccc(C(=O)N5CCCC5)cc4)nn23)cc1	0.0278 µM	0.0208 µM	–	–
O=C(NCCCN1CCCC1)c1ccc(-c2nn3cc(-c4ccccc4)nc3s2)cc1	–	–	inactive	–
CN(C)CC(C)(C)CNC(=O)c1ccc(-c2nn3cc(-c4ccccc4)nc3s2)cc1	–	–	inactive	–
O=C(NCCc1ccncc1)c1ccc(-c2nn3cc(-c4ccc(F)cc4)nc3s2)cc1	–	–	inactive	–

Now from value to compound, other results behind:

IC50 [3]	IC50 [4]	Compound	inhibition [2]	other results
0.025 µM	0.0334 µM	CN(C)CCNC(=O)c1ccc(-c2nn3c(-c4ccc(C#N)cc4)cnc3s2)cc1	–	–
0.0136 µM	0.00881 µM	N#Cc1ccc(-c2cnc3sc(-c4ccc(C(=O)NCCO)cc4)nn23)cc1	–	–
0.01 µM	0.0104 µM	N#Cc1ccc(-c2cnc3sc(-c4ccc(C(=O)NCCN5CCCC5)cc4)nn23)cc1	–	–
0.0311 µM	0.0216 µM	N#Cc1ccc(-c2cnc3sc(-c4ccc(C(=O)NCCCN5CCOCC5)cc4)nn23)cc1	–	–
0.0216 µM	0.0167 µM	N#Cc1ccc(-c2cnc3sc(-c4ccc(C(=O)NCCCO)cc4)nn23)cc1	–	–
0.0429 µM	0.0578 µM	N#Cc1ccc(-c2cnc3sc(-c4ccc(C(=O)NCCCCCO)cc4)nn23)cc1	–	–
